According to ChEMBL document CHEMBL3865824, “New (E)-1-alkyl-1H-benzo[d]imidazol-2-yl)methylene)indolin-2-ones: Synthesis, in vitro cytotoxicity evaluation and apoptosis inducing studies” (Eur J Med Chem, 2016):
Calls of active or inactive are those of the source. The rule behind the calls is not given here.

Experiments:
[1] = Cell cycle arrest in human MDA-MB-231 cells assessed as accumulation at S phase at 1 uM after 24 hrs by propidium iodide staining based FACS analysis (reference value: 24.6 %); assay type: functional
Procedure, shortened: (§1)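 MDA-MB-231 at 1×10^6 cells/well treated with 1, 2 or 4 µM for 24 h, with a DMSO control. Cells harvested by trypsin, washed with PBS and fixed in 70% ethanol for 30 min at 4 °C. Stained 15 min at room temperature in the dark with PI buffer containing Triton X and DNase-free RNase A. Analysed by flow cytometry; G0/G1, S and G2/M fractions quantified.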

MDA-MB-231 [2] = test: Induction of apoptosis in human MDA-MB-231 cells assessed as cell shrinkage at 1 to 4 uM after 24 hrs by phase contrast microscopic analysis; assay type: functional, cell-based
Procedure, shortened: (§2)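 MDA-MB-231 treated at 1, 2 or 4 µM for 24 h. Morphology examined and photographed by phase contrast microscopy against untreated control cells.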

[3] = Cytotoxicity against HGC cells assessed as growth inhibition at 50 uM after 48 hrs by MTT assay relative to control; assay type: functional; conditions: Homo sapiens, read-out: GI
Procedure, shortened: (§3)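 Cells grown in DMEM or MEM with 10% FBS at 37 °C, 5% CO2. Seeded at 1×10^4 cells/well, incubated 48 h, then exposed to compound for 48 h with vehicle control. MTT (5 mg/mL stock) added for 4 h; formazan dissolved in DMSO, absorbance read at 570 nm. Preliminary screen at 50 µM. Compounds giving >50% inhibition were tested for dose-response curves; IC50 derived by linear regression of % inhibition versus concentration. Mean of three independent experiments in triplicate.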

MDA-MB-231 [4] = test: Induction of apoptosis in human MDA-MB-231 cells assessed as formation of horse-shoe shaped nuclei at 2 uM after 24 hrs by AO/EB-dual staining based fluorescent microscopic analysis; assay type: functional, cell-based
Procedure, shortened: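 MDA-MB-231 plated at 1×10^6 cells/mL and treated at 1, 2 or 4 µM, with a DMSO control. Incubation time is given as 48 h in the methods and 24 h in the figure legend. AO and EB added at 10 µg/mL each. Cells viewed within 10 min by fluorescence microscopy (excitation 488 nm, emission 550 nm) at 200×.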

[5] = Selectivity ratio of IC50 for human MCF10A cells to IC50 for human A549 cells; assay type: ADME, cell-based; conditions: MCF10A cells versus A549 cells, read-out: Ratio IC50
[6] = Cytotoxicity against human MCF7 cells assessed as reduction in cell viability after 48 hrs by MTT assay; assay type: functional, cell-based; conditions: MCF7, 48 h; procedure, shortened: as §3
MDA-MB-231 [7] = test: Induction of apoptosis in human MDA-MB-231 cells assessed as early apoptotic cells after 24 hrs by Annexin V-FITC/propidium iodide-staining based FACS analysis; assay type: functional, cell-based
[8] = Cell cycle arrest in human MDA-MB-231 cells assessed as accumulation at G2/M phase at 2 uM after 24 hrs by propidium iodide staining based FACS analysis (reference value: 26 %); assay type: functional; procedure, shortened: as §1
[9] = Cytotoxicity against […] cells assessed as reduction in cell viability after 48 hrs by MTT assay; assay type: functional, cell-based; conditions: 4T1, 48 h; procedure, shortened: as §3
[10] = Cytotoxicity against human DU145 cells assessed as growth inhibition at 50 uM after 48 hrs by MTT assay relative to control; assay type: functional; conditions: DU-145, 48 h, read-out: GI; procedure, shortened: as §3
[11] = Cytotoxicity against human A549 cells assessed as reduction in cell viability after 48 hrs by MTT assay; assay type: functional, cell-based; conditions: A549, 48 h; procedure, shortened: as §3
MDA-MB-231 [12] = test: Induction of apoptosis in human MDA-MB-231 cells assessed as loss of mitochondrial membrane potential at 2 uM after 24 hrs by rhodamine-123 -based spectrofluorometric analysis relative to control; assay type: functional
Procedure, shortened: (§4)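 MDA-MB-231 cells were plated at 5×10^5 cells/mL in 6-well plates, left to adhere overnight, then treated 24 h at 1, 2 and 4 μM. Cells were trypsinized, washed in PBS and loaded with rhodamine-123 (10 μg/mL) in PBS for 30 min at room temperature. After two PBS washes, fluorescence was read by spectrofluorometer (ex 480/em 530 nm). Loss is expressed against control; three independent experiments in triplicate.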

[13] = Cytotoxicity against human BT549 cells assessed as reduction in cell viability after 48 hrs by MTT assay; assay type: functional, cell-based; conditions: BT-549, 48 h; procedure, shortened: as §3
[14] = Cytotoxicity against human PC3 cells assessed as growth inhibition at 50 uM after 48 hrs by MTT assay relative to control; assay type: functional; conditions: PC-3, 48 h, read-out: GI; procedure, shortened: as §3
[15] = Cytotoxicity against human DU145 cells assessed as reduction in cell viability after 48 hrs by MTT assay; assay type: functional, cell-based; conditions: DU-145, 48 h; procedure, shortened: as §3
MDA-MB-231 [16] = test: Induction of apoptosis in human MDA-MB-231 cells assessed as loss of mitochondrial membrane potential at 1 uM after 24 hrs by rhodamine-123 -based spectrofluorometric analysis relative to control; assay type: functional; procedure, shortened: as §4
[17] = Cytotoxicity against HGC cells assessed as reduction in cell viability after 48 hrs by MTT assay; assay type: functional, cell-based; conditions: Homo sapiens; procedure, shortened: as §3
MDA-MB-231 [18] = test: Induction of apoptosis in human MDA-MB-231 cells assessed as increase in cleaved PARP expression after 24 hrs by Western blot analysis; assay type: functional, cell-based
Procedure, shortened: (§5)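 MDA-MB-231 treated at 1, 2 or 4 µM for 24 h. Whole-cell extracts prepared in RIPA buffer. Blots probed with rabbit anti-caspase-3, anti-Bcl2 and anti-β-actin (1:1000) and anti-Bax (1:500), then HRP secondaries and ECL detection. Membranes stripped and reprobed. Bands quantified by densitometry as fold change versus control. Mean ± SEM, n=3.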

MDA-MB-231 [19] = test: Induction of apoptosis in human MDA-MB-231 cells assessed as late apoptotic cells at 4 uM after 24 hrs by Annexin V-FITC/propidium iodide-staining based FACS analysis (reference value: 3.6 %); assay type: functional
[20] = Cytotoxicity against human MDA-MB-231 cells assessed as growth inhibition at 50 uM after 48 hrs by MTT assay relative to control; assay type: functional; conditions: MDA-MB-231, 48 h, read-out: GI; procedure, shortened: as §3
[21] = Cytotoxicity against human PC3 cells assessed as reduction in cell viability after 48 hrs by MTT assay; assay type: functional, cell-based; conditions: PC-3, 48 h; procedure, shortened: as §3
MDA-MB-231 [22] = test: Induction of apoptosis in human MDA-MB-231 cells assessed as cell wall deformation at 1 to 4 uM after 24 hrs by phase contrast microscopic analysis; assay type: functional, cell-based; procedure, shortened: as §2
MDA-MB-231 [23] = test: Induction of apoptosis in human MDA-MB-231 cells assessed as viable cells at 1 uM after 24 hrs by Annexin V-FITC/propidium iodide-staining based FACS analysis (reference value: 89.5 %); assay type: functional; conditions: MDA-MB-231, 24 h, read-out: Activity
MDA-MB-231 [24] = test: Induction of apoptosis in human MDA-MB-231 cells assessed as decrease in Bcl2 expression after 24 hrs by Western blot analysis; assay type: functional, cell-based; procedure, shortened: as §5
MDA-MB-231 [25] = test: Induction of apoptosis in human MDA-MB-231 cells assessed as early apoptotic cells at 2 uM after 24 hrs by Annexin V-FITC/propidium iodide-staining based FACS analysis (reference value: 4.1 %); assay type: functional
MDA-MB-231 [26] = test: Induction of apoptosis in human MDA-MB-231 cells assessed as necrotic cells at 4 uM after 24 hrs by Annexin V-FITC/propidium iodide-staining based FACS analysis (reference value: 2.8 %); assay type: functional

Question: What does the source list for `CC(C)n1c(/C=C2/C(=O)Nc3ccc(Br)cc32)nc2ccccc21`?
Answer: Activity [1]: 20.8%; Activity (MDA-MB-231 [2]): Active; inhibition of growth at 50 µM [3]: > 50%; Activity (MDA-MB-231 [4]): Active; selectivity ratio [5]: 6.5; IC50 [6]: 14.9 µM; Activity (MDA-MB-231 [7]): Dose-dependent effect; Activity [8]: 18.9%; IC50 [9]: 5.96 µM; inhibition of growth at 50 µM [10]: > 50%; IC50 [11]: 8.63 µM; Activity (MDA-MB-231 [12]): 32.5%; IC50 [13]: 13.7 µM; inhibition of growth at 50 µM [14]: > 50%; IC50 [15]: 7.5 µM; Activity (MDA-MB-231 [16]): 25.2%; IC50 [17]: 12.4 µM; Activity (MDA-MB-231 [18]): Dose-dependent effect; Activity (MDA-MB-231 [19]): 7.1%; inhibition of growth at 50 µM [20]: > 50%; IC50 [21]: 10.7 µM; Activity (MDA-MB-231 [22]): Active; viability at 1 µM (MDA-MB-231 [23]): 83.3%; Activity (MDA-MB-231 [24]): Dose-dependent effect; Activity (MDA-MB-231 [25]): 18.7%; Activity (MDA-MB-231 [26]): 4.2%
